Assay [1] concerns the target T1, Mitogen-activated protein kinase kinase kinase 12 (Homo sapiens, UniProt Q12852).
T1 sequence (Q12852 whole entry): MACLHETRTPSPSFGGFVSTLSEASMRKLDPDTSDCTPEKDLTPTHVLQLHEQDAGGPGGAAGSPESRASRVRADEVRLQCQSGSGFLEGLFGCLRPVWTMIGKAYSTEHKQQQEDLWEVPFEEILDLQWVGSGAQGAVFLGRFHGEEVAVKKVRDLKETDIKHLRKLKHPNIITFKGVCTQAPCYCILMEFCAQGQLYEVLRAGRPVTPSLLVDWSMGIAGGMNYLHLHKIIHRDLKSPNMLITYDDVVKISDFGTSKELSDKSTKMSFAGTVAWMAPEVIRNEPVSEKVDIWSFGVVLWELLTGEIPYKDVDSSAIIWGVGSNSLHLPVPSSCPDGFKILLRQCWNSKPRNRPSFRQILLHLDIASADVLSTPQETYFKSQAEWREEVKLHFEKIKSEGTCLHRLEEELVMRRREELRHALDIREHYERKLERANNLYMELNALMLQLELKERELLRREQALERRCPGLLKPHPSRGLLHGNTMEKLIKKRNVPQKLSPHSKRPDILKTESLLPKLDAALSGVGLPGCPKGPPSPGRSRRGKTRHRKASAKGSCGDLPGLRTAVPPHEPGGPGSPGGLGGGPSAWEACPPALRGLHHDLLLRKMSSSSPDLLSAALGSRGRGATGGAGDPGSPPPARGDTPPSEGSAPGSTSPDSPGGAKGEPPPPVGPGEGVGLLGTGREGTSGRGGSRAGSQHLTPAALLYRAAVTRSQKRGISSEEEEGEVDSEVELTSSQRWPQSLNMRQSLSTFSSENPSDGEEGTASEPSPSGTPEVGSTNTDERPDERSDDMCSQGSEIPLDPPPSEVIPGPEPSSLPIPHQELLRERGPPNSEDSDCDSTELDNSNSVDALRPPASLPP
Kind of assay: Binding affinity to N-terminally GST-tagged wild type human DLK (1 to 520 residues) expressed in sf21 insect cells using N-terminally His-tagged MKK4 K131M as substrate after 60 mins in presence of ATP by TR-FRET assay. (In general: In TR-FRET formats the signal depends on donor and acceptor labels being close together.)

Assay [2] addresses Serine/threonine-protein kinase 17A (Homo sapiens) (UniProt Q9UEE5). Kind of assay: Inhibition of full length recombinant GST-tagged human DRAK1 expressed in baculovirus expression system at 1 uM by FRET assay relative to control.
Assay [3] deals with Aurora kinase B (Homo sapiens) (UniProt Q96GD4). Description: Inhibition of recombinant full length His-tagged human Aurora B expressed in baculovirus expression system at 1 uM by FRET assay relative to control.
Assay [4] has as its target RAC-beta serine/threonine-protein kinase (Homo sapiens) (UniProt P31751). Kind of assay: Inhibition of recombinant full length His-tagged human AKT2 expressed in baculovirus expression system at 1 uM by FRET assay relative to control.
For assay [5], the target named is Activin receptor type-1B (Homo sapiens) (UniProt P36896). Description: Inhibition of recombinant GST-tagged human ACVR1B catalytic domain (150 to 505 residues) expressed in baculovirus expression system at 1 uM by FRET assay relative to control.
Activin receptor type-1B (Homo sapiens), sequence (P36896 whole entry, the tested form may be a part): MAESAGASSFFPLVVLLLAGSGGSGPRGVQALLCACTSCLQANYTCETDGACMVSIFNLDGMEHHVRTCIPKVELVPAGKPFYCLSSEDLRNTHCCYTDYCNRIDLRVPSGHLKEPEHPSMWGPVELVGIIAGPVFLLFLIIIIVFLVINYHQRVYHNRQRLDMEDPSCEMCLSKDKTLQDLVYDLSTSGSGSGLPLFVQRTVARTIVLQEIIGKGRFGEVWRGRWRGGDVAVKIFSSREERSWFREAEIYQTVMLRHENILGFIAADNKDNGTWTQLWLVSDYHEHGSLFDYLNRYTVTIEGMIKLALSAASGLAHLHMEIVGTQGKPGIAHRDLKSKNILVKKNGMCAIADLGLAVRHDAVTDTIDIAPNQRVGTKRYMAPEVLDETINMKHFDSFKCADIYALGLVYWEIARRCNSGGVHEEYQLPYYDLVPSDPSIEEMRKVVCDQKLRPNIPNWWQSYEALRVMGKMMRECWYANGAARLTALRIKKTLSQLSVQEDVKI
The target of assay [6] is Mitogen-activated protein kinase 10 (Homo sapiens, UniProt P53779). Description: Inhibition of recombinant full length GST-tagged human JNK3 expressed in baculovirus expression system at 1 uM by FRET assay relative to control. The gist of the method: (§1)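 Single-concentration screen at 1 μM in Life Technologies SelectScreen, across a 220-kinase panel. Z′-LYTE format measures phosphorylation of a labeled peptide by FRET. Results are reported as percent inhibition.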
Mitogen-activated protein kinase 10, sequence (P53779 whole entry): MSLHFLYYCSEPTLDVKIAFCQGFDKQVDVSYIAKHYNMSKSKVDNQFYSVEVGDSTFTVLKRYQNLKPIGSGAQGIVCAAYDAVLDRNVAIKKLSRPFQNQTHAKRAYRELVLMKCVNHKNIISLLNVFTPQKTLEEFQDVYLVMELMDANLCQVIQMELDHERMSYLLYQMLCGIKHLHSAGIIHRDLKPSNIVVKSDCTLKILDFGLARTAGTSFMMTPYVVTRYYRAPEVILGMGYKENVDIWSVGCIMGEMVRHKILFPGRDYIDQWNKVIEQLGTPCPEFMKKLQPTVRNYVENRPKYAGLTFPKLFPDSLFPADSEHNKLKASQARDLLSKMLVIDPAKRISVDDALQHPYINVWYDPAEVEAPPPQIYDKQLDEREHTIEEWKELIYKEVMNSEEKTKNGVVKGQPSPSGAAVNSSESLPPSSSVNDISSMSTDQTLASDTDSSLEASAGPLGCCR

Assay [7] deals with Interleukin-1 receptor-associated kinase 4 (Homo sapiens) (UniProt Q9NWZ3). Description: Inhibition of recombinant full length His-tagged human IRAK4 expressed in baculovirus expression system at 1 uM by FRET relative to control.
For assay [8], the target named is G protein-coupled receptor kinase 6 (Homo sapiens) (UniProt P43250). Kind of assay: Inhibition of recombinant full length GST-tagged human GRK6 expressed in baculovirus expression system at 1 uM by FRET relative to control. The method, boiled down:
as §1

For assay [9], the target named is Serine/threonine-protein kinase PAK 3 (Homo sapiens) (UniProt O75914). Description: Inhibition of recombinant full length His-tagged human PAK3 expressed in baculovirus expression system at 1 uM by FRET assay relative to control.
The target in assay [10] is Serine/threonine-protein kinase 24 (Homo sapiens) (UniProt Q9Y6E0). Description: Inhibition of recombinant full length GST-tagged human MST3 expressed in baculovirus at 1 uM by FRET assay relative to control. The method, boiled down: as §1
Serine/threonine-protein kinase 24 (Homo sapiens), sequence (Q9Y6E0 whole entry, looked up): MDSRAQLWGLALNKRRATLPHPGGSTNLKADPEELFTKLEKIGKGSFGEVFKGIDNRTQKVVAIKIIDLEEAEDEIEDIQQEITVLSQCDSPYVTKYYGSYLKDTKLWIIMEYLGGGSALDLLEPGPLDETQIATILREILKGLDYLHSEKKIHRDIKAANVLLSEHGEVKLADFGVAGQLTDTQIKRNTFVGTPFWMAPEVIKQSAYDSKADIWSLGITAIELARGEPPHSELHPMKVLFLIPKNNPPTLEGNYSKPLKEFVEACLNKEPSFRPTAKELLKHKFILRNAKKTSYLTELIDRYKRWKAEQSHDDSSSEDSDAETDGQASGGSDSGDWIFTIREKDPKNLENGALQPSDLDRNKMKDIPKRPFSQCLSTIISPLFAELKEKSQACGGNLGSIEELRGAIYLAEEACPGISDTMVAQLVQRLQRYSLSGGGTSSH
The target in assay [11] is Mitogen-activated protein kinase kinase kinase 9 (Homo sapiens, UniProt P80192). Description: Inhibition of recombinant human GST-tagged MLK1 expressed in baculovirus at 1 uM by FRET assay relative to control.
Mitogen-activated protein kinase kinase kinase 9, sequence (P80192 whole entry, looked up, the tested form may be a part): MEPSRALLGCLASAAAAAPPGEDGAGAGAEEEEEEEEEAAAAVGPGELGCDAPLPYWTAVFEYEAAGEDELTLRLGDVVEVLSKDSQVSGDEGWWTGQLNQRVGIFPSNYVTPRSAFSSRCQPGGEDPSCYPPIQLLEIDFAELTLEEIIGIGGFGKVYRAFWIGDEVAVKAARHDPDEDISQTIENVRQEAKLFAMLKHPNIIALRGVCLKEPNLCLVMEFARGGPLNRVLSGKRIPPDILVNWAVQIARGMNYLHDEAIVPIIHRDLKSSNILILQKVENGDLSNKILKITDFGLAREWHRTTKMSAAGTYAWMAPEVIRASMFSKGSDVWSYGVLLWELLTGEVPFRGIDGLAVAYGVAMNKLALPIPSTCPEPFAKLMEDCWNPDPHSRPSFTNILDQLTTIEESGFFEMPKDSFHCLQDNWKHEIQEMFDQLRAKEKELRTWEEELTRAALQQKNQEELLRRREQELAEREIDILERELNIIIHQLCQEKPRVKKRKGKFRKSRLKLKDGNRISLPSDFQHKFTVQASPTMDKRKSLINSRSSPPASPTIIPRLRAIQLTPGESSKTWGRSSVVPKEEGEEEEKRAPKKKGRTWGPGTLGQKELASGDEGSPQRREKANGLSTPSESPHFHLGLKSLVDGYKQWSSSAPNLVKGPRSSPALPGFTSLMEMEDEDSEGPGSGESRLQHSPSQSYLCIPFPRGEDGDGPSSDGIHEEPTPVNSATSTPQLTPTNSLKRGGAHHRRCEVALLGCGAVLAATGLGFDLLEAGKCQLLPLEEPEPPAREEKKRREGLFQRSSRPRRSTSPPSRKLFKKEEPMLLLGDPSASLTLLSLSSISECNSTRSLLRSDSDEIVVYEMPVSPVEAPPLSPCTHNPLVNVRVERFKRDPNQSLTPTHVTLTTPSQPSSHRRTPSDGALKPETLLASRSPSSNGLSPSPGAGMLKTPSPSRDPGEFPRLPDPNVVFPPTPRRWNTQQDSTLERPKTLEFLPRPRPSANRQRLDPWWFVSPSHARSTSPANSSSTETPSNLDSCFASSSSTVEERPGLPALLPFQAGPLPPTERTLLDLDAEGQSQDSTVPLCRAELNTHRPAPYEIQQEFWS
The target in another assay is TAK1/TAB1 (Homo sapiens) (UniProt Q15750+O43318). Description: Inhibition of recombinant full length His-tagged human TAK1-TAB1 (437 to 504 residues) expressed in baculovirus expression system at 1 uM by FRET assay relative to control.
The target in assay [12] is Proto-oncogene tyrosine-protein kinase ROS (Homo sapiens) (UniProt P08922). Description: Inhibition of recombinant GST-tagged human Ros cytoplasmic domain expressed in baculovirus expression system at 1 uM by FRET assay relative to control. The method, boiled down: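 Single-point screen at 1 μM compound in a 220-kinase panel run by Life Technologies (SelectScreen). Z′-LYTE format: phosphorylation of a labeled peptide substrate read by FRET. Values are reported as percent inhibition.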

Assay [13] deals with Serine/threonine-protein kinase PLK2 (Homo sapiens) (UniProt Q9NYY3). Description: Inhibition of full length recombinant GST-tagged human PLK2 expressed in baculovirus expression system at 1 uM by FRET assay relative to control.
For assay [14], the target named is Serine/threonine-protein kinase PLK1 (Homo sapiens) (UniProt P53350). Description: Inhibition of full length recombinant His-tagged human PLK1 expressed in baculovirus expression system at 1 uM by FRET assay relative to control.
Assay [15] concerns the target Adenosine receptor A1 (Homo sapiens) (UniProt P30542). Kind of assay: Binding affinity to recombinant human A1 adenosine receptor at 10 uM relative to control. The method, boiled down: (§2)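 Broad radioligand-binding and enzyme screening panel covering 42 targets (biogenic amine and neuropeptide receptors, ion channels, neurotransmitter transporters, acetylcholinesterase). Single test concentration of 10 μM. Results expressed as binding relative to control, with a hit defined as >50% of control.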

In assay [16] the target is Beta-2 adrenergic receptor (Homo sapiens) (UniProt P07550). Kind of assay: Binding affinity to recombinant human beta2 adrenergic receptor at 10 uM relative to control. The method, boiled down: as §2
Beta-2 adrenergic receptor (Homo sapiens), sequence (P07550 whole entry, looked up): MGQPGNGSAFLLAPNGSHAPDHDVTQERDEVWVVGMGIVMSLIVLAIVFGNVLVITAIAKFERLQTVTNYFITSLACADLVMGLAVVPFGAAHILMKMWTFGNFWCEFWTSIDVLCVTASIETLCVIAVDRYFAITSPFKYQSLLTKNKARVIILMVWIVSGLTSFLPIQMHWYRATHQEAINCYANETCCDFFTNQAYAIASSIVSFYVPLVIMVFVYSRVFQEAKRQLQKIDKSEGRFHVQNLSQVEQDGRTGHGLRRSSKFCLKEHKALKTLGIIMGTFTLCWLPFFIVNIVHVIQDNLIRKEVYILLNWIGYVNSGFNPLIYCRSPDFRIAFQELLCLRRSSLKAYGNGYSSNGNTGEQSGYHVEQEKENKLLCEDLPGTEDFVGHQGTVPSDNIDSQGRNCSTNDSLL
Assay [17] concerns the target Peroxisome proliferator-activated receptor delta (Homo sapiens) (UniProt Q03181). Description: Binding affinity to recombinant human PPARdelta at 10 uM relative to control. The gist of the method: as §2
The target of assay [18] is Sodium-dependent dopamine transporter (Homo sapiens) (UniProt Q01959). Description: Binding affinity to recombinant human dopamine transporter at 10 uM relative to control. The method, boiled down:
as §2

Assay [19] addresses Acetylcholinesterase (Homo sapiens) (UniProt P22303). Kind of assay: Binding affinity to acetylcholinesterase (unknown origin) at 10 uM relative to control. The method, boiled down:
as §2

Our source for the Ki, inhibition and Activity values is ChEMBL document CHEMBL4118097, “Selective Inhibitors of Dual Leucine Zipper Kinase (DLK, MAP3K12) with Activity in a Model of Alzheimer's Disease” (J Med Chem, 2017).

G protein-coupled receptor kinase 6 (Homo sapiens), sequence (P43250 whole entry, looked up): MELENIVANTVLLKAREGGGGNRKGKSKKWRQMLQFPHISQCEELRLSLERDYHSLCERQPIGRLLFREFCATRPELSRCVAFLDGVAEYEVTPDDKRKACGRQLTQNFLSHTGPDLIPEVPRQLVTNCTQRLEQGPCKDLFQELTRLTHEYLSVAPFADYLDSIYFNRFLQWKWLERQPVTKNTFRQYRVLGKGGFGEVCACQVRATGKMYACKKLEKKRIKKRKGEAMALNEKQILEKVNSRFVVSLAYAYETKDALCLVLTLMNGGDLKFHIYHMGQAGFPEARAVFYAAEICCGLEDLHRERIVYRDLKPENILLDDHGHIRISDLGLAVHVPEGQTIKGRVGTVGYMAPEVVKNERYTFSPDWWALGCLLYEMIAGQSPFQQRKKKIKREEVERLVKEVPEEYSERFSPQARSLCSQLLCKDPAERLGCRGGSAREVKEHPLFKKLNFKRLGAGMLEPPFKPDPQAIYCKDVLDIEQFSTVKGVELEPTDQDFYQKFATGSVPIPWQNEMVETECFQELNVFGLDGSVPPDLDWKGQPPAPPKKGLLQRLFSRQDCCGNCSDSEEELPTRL
Serine/threonine-protein kinase 17A (Homo sapiens), sequence (Q9UEE5 whole entry): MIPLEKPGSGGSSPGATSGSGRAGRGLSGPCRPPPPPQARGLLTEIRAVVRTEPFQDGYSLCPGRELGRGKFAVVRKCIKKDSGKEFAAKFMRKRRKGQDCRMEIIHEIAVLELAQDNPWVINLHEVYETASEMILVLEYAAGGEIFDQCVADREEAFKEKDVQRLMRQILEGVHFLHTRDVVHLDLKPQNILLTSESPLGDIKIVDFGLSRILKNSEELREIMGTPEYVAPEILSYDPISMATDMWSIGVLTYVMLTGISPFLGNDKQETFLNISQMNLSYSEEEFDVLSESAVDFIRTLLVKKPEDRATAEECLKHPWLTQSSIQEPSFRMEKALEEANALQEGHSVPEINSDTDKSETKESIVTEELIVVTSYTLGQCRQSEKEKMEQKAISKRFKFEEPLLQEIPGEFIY
Adenosine receptor A1 (Homo sapiens), sequence (P30542 whole entry): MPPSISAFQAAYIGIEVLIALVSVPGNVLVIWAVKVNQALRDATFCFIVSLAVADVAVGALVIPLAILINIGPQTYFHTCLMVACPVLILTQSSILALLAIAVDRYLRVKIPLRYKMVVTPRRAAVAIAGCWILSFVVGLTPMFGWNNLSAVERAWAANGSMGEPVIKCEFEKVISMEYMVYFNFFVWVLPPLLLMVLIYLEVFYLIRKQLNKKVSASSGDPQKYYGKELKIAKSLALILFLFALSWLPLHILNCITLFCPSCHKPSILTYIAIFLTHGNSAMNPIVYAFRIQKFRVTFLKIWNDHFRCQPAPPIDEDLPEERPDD
Acetylcholinesterase (Homo sapiens), sequence (P22303 whole entry): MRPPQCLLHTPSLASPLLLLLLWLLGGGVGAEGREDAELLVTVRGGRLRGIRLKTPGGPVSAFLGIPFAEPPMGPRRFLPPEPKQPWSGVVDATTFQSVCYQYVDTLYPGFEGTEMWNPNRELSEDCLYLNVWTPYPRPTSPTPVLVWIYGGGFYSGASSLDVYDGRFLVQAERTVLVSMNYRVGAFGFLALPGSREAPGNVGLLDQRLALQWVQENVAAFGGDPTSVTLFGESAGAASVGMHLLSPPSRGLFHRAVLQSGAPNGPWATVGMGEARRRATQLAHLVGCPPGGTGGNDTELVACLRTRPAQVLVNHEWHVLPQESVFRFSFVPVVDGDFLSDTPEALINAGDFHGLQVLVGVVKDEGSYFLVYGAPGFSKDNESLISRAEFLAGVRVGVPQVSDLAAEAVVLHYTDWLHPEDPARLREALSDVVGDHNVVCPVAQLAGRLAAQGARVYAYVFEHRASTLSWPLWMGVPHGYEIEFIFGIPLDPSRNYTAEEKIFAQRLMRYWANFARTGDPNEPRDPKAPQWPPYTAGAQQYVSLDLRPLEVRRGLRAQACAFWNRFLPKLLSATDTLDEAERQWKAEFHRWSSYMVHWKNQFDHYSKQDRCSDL

A word on the Ki: it is the equilibrium dissociation constant of an inhibitor or competing ligand from its target. What is called inhibition is the drop in the measured response relative to a control, in per cent. For `CC(C)n1nc(-c2cnc(N)c(OC(F)(F)F)c2)cc1[C@H]1[C@@H]2CN(C3COC3)C[C@@H]21`, the inhibition constant Ki in assay [1] was determined as 3 nM. In addition, the inhibition in assay [2] was 5.2%; in assay [3], 14.4%; in assay [4], 3.1%; in [5], -6.8%; in assay [6] it was 8.6%; in assay [7], -1.3%. The inhibition in assay [8] was 2.5%; in assay [9], 3.6%; in assay [10], -9.5%; in assay [11], -7.2%; at TAK1/TAB1 (Homo sapiens) it was 35.6%; in assay [12] it was 37%. Also, the inhibition in [13] stood at 17.3%; in assay [14] it was 5%. Moreover, the Activity in [15], in assay [16], in [17], in assay [18] and in [19] was > 50% throughout.
`Nc1ncc(-c2cc([C@H]3[C@@H]4CN(C5COC5)C[C@@H]43)n(CC3CC3)n2)cc1C(F)(F)F`: the Ki in assay [1] was 4 nM. The inhibition in assay [2] was 7.5%; in assay [3], 7.4%; in assay [4], -0.3%; in [5] it was 2.9%; in assay [6], 4.2%; in [7] it was 5.3%. For the same compound, the inhibition in [8] was -4.2%; in [9], 17.2%; in assay [10] it was -7.7%; in assay [11], 28.5%; at TAK1/TAB1 (Homo sapiens), 42.1%; in [12], 40.1%. The figures for the inhibition in [13] and in assay [14] were 2.7% and -0.4%, respectively. Moreover, the Activity in [15], in assay [16], in assay [17], in assay [18] and in assay [19] was > 50% in each case.
